# DNMT1 block: DNMT1 (human) enzyme inhibition. inhibition (reported as % activation of signal), % at 10 µM. DNMT1 molecular beacon, Hinp1I cleavage, fluorescence. AID 588458. 0.83% of 360,000 active; in the data active = inhibition above about 50%
# Scp1 inh: Scp-1 (human) phosphatase inhibition; Q9GZU7; Recombinant Scp1, phosphopeptide, malachite green phosphate absorbance; inhibition, % at 20 µM; 0.88% of 340,000 active;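 active = inhibition above about 50% at 20 µM, limit read from the data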;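 note: plate controls were DMSO wells with enzyme for no effect and wells lacking enzyme for full effect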
#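 System: truncated SCP-1 phosphatase (76-261aa); medium: Tris acetate buffer pH 5.5 with MgCl2 and Tween-20; incubation: 45 min room-temperature reaction, 5 min colour, 30 min stabiliser; compound: single 20 µM dose, 1% DMSO; reagent: Phosphorylated 17-residue peptide substrate; read-out: % inhibition at 20 µM; technique: colorimetric free-phosphate detection, absorbance 630 nm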
# Rpn11 inh: blocks the human proteasome subunit Rpn11. AID 588493. human 26S proteasome, Ub4-pepOG fluorescence polarization; 20S core pre-blocked with epoxomicin. inhibition, % at 20 µM. 0.59% of 360,000 active. O00487;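 active = inhibition at 20 µM, scaled to each plate's controls, above about 33%, limit read from the data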
# STEP inh: blocks human striatal-enriched tyrosine phosphatase; 0.25% of 360,000 active; recombinant STEP, OMFP fluorogenic substrate, fluorescence; P54829; inhibition, % at 20 µM;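 active = inhibition at 20 µM, scaled per plate between control wells, above about 37%, limit read from the data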;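 note: 0% = DMSO with enzyme and substrate and 100% = substrate only without enzyme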
#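 Material: STEP (striatal-enriched tyrosine phosphatase) enzyme, cell-free | Medium: 50 mM Bis-Tris pH 6.0 with 2.5 mM DTT and 0.005% Tween 20 | Read-out: Percent inhibition scaled to no-enzyme and uninhibited-enzyme controls, plate-pattern corrected | Signal: Fluorescence read at 480 nm ex / 540 nm em | Times: 20 min reaction, room temperature, in the dark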
# SUMO1-SIM PPI: alters human SUMO1 binding to SIM partners; 0.33% of 360,000 active; SUMO1 binding to a labelled peptide, TR-FRET, 1 h; inhibition, % at 20 µM; AID 602429; P63165; in the data active = inhibition above about 37%
# LMPTP inh: LMPTP (human) inhibition; P24666; recombinant LMPTP-A, OMFP fluorogenic substrate, fluorescence intensity; inhibition, % at 20 µM; 0.22% of 360,000 active; AID 651560;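 active = compounds that cut the enzyme signal by at least half of the control window in the single-dose screen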;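 note: plate controls were DMSO wells with enzyme plus substrate for no effect and substrate without enzyme for full effect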
#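 Test system: LMPTP-A phosphatase enzyme. Amount: LMPTP-A at 0.625 nM final in the reaction. Reagent: OMFP substrate, 400 µM final. Times: 50 min at room temperature. Signal: endpoint fluorescence intensity from OMFP dephosphorylation. Read-out basis: % inhibition. Benchmarks: no-enzyme and uninhibited controls.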
# Scp-1 conf: confirmation of human Scp-1 phosphatase inhibitors | recombinant SCP-1 catalytic domain, phosphate release, malachite green absorbance | 61% of 2,500 active | inhibition, % at 20 µM | shares compounds with Scp1 inh;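 note: plate controls were DMSO with enzyme for no effect and buffer wells lacking enzyme for full effect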
# MG interference: counter-screen for Scp-1 inhibitors: colorimetric interference | shares compounds with Scp1 inh | Colorimetric interference counterscreen, malachite green absorbance 630 nm | apparent inhibition (interference), % at 20 µM | 2,500 tested, under 10 active | AID 540313;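 note: compounds added after enzyme reaction finished so only phosphate colour detection is probed; plate controls were DMSO wells with completed Scp-1 reaction for no effect and substrate wells lacking enzyme for full effect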
# Scp1 DSF: binds human Scp-1, shifting its melting temperature; 25% of 1,500 active; Recombinant SCP1, Sypro Orange thermal shift Tm; shares compounds with Scp1 inh; AID 540329; thermal shift relative to vanadate control, % at 40 µM;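 active = substances whose mean melting-temperature shift, as a percentage of the reference inhibitor's shift, reaches about 5.3%, limit read from the data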;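 note: 0% = Tm of DMSO wells and 100% = Tm with sodium orthovanadate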
# DNMT1 interf DR: counter-screen for DNMT1 inhibitors: spectral interference, dose response; shares compounds with DNMT1 block; molecular beacon fluorescence; IC50, µM; 200 tested, under 10 active; AID 602382; call rule not given here
# DNMT1 inh conf: DNMT1 inhibition confirmation, single concentration; shares compounds with DNMT1 block; DNMT1 molecular beacon HinP1I cleavage, fluorescence; inhibition, % at 10 µM; 8% of 2,300 active; AID 602385;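 active = average inhibition of at least 30% in the single-concentration confirmation test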
# DNMT1 interf: shows spectral interference in the DNMT1 beacon assay; activation (fluorescence interference), % at 10 µM; shares compounds with DNMT1 block; DNMT1 molecular beacon spectral interference counterscreen, fluorescence 485/520; AID 602387; 1% of 2,300 active;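 active = activation of at least 30% at 10 µM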;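 note: DNMT1 catalytic domain with a HinP1I cleavage step and a FAM/dabcyl DNA beacon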
# Numbers without * were called inactive; x = no result shown. Sampled rows, rich in hits. Any-hit rate of the full collection: about 2.3%.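 Rule for the calls, unless noted: active = inhibition of at least 30% at 20 µM; inactive = the rest.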
SMILES,DNMT1 block,Scp1 inh,Rpn11 inh,STEP inh,SUMO1-SIM PPI,LMPTP inh,Scp-1 conf,MG interference,Scp1 DSF,DNMT1 inh conf,DNMT1 interf,others
C/C=C/C=C/C(=O)[C@@H]1[C@@H]([C@]2(C)OC(=O)C(C)=C2O)[C@H]2/C(=C(O)/C=C/C=C/C)C(=O)[C@]1(C)C(=O)C2(C)O (some centres undefined),85*,72*,6,5,25,2,51*,-19,11*,61*,1,DNMT1 interf DR=>99
Cc1cccc(N2CCN(C(=O)c3ccc4c(c3)NC(=O)C(CSCc3cccc(F)c3)N4)CC2C)c1 (centres undefined),-8,6,x,-2,5,1,x,x,x,x,x,
C=CCOc1c(Br)cc(/C=N/n2c(CC)n[nH]c2=S)cc1Br,13,72*,2,2,4,1,-17,-16,x,x,x,
COc1cc(/C=C2\SC(=S)N(NC(=O)c3ccc(O)c(OC)c3)C2=O)ccc1O,-3,-13,x,-2,1,3,x,x,x,x,x,
CSCC[C@H](NS(=O)(=O)c1ccc(C(C)=O)cc1)c1nnc2ccccn12,55*,61*,-11,55*,0,3,64*,-4,-13,6,0,
Clc1ccc(CSc2nnnn2-c2ccc3c(c2)OCO3)c(Cl)c1,-3,-22,2,1,0,3,x,x,x,x,x,
Cc1csc(NC(=O)c2cc(-c3ccco3)nc3ccccc23)n1,96*,70*,-25,1,13,28,53*,-15,11*,12,-2,
C/C(=N\Nc1c([N+](=O)[O-])c(C)nn1C)c1ccc(F)cc1F,2,-6,1,15,-6,0,x,x,x,x,x,
C=C(C)C(=O)Nc1cccc(C2=NOC3(C2)C[C@@H](C(N)=O)N(C(=O)c2cc([N+](=O)[O-])cc([N+](=O)[O-])c2C)C3)c1 (some centres undefined),96*,70*,-2,1,46*,1,64*,-6,4,17,3,
C=C(C)C(=O)Nc1cccc(C2=NOC3(C2)C[C@@H](C(N)=O)N(C(=O)C(=C)C)C3)c1 (some centres undefined),103*,70*,3,3,63*,-1,62*,-9,-11,60*,3,DNMT1 interf DR=>99
C=C(C)CSc1nnc(CCCCCNC(=O)OC(C)(C)C)o1,-2,-11,0,1,2,0,x,x,x,x,x,
O=C(CNC(=O)C1CCCCC1)NCc1ccco1,13,11,-2,-2,0,0,x,x,x,x,x,
O=C1NN(c2ccccc2)C(=O)/C1=C/c1ccc(-c2ccc(C(=O)O)cc2)o1,78*,77*,10,10,5,5,58*,-18,15*,30,-1,DNMT1 interf DR=>99
Cc1cc(C(=O)N/N=C/c2ccc(-c3cccc(Br)c3)o2)n[nH]1,28,-5,17,2,4,0,x,x,x,x,x,
C=CCN1C(=O)/C(=C2/Sc3ccccc3N2CCCS(=O)(=O)O)SC1=S,67*,86*,4,11,13,6,64*,-20,13*,3,1,
O=C(OCc1cc(=O)n2c(n1)sc1ccccc12)c1ccc(O)cc1,56*,64*,-13,3,9,2,53*,-21,-9,1,2,
Cc1ccc(/C=C/C(=O)NCc2ccccn2)o1,67*,72*,-16,0,-2,1,59*,-13,3,6,1,
Cc1cccc(C(=O)N[C@H](C(=O)OCc2cc(=O)n3c(n2)sc2ccccc23)C(C)C)c1,98*,72*,15,9,8,23,50*,-22,2,3,1,
O=C1c2ccccc2C(=O)N1Cc1ccco1,0,-10,-12,-7,-8,0,x,x,x,x,x,
Cc1ccc(S(=O)(=O)NCc2cccc([N+](=O)[O-])c2)cc1,1,x,0,2,-21,-2,x,x,x,x,x,
C#CCOCCOCCOCCNc1nc(N2CCN(C(=O)[C@H](CC(N)=O)n3cc(C(N)[C@H](C)CC)nn3)CC2)nc(N2CCN(C(=O)[C@H](CC(N)=O)n3cc(C(N)[C@@H](C)CC)nn3)CC2)n1 (some centres undefined),26,-8,-7,-2,-1,-3,x,x,x,x,x,
C[C@@H]1CN([C@@H](C)CO)C(=O)c2cc(NS(C)(=O)=O)ccc2O[C@@H]1CN(C)S(=O)(=O)c1ccccc1,1,50*,-2,1,-7,0,9,-22,x,x,x,
CCOC(=O)C(C)N1C(=O)S/C(=C\c2ccc(-c3ccccc3C(=O)O)o2)C1=O (centres undefined),100*,52*,24,26,46*,6,53*,-12,11*,45*,-3,DNMT1 interf DR=>99
CCOC(=O)c1ccc(NC(=O)Nc2ccc3c(c2)OCCO3)cc1,-11,-13,5,1,2,2,x,x,x,x,x,
O=C(O)c1cccc(-n2cccc2/C=C2\SC(=O)N(Cc3ccccc3F)C2=O)c1,91*,93*,7,11,-5,8,81*,-24,-6,6,0,
Cc1ccc(N(C)S(=O)(=O)c2ccc(-c3cc(C)no3)s2)cc1,-2,-11,-5,0,-8,2,x,x,x,x,x,
CCOC(=O)Cc1csc(SCC(=O)Nc2sc3c(c2C(N)=O)CCC3)n1,95*,83*,9,8,31,17,68*,-15,6.6*,11,-3,
O=C(COC(=O)c1ccc(S(=O)(=O)C(F)F)cc1)Nc1ccccc1C(=O)NC1CC1,-22,-5,-5,-4,-2,1,x,x,x,x,x,
Cc1ccc(NC(=O)C2CCCN2C(=O)c2cccs2)c(C)c1 (centres undefined),0,17,1,-3,-10,-2,x,x,x,x,x,
C=CCNc1nc(C(=O)OCC(=O)c2cccc(Br)c2)cs1,59*,57*,12,4,2,9,60*,-18,11*,22,-2,

# Compound activity (PubChem)
